Compound activity from PubChem.
Compounds with a hit are over-represented: about 2.3% of the library has one in this group of screens.
SKN-1 inh – suppressors of acrylamide-induced Pgst-4::GFP reporter in worms, primary screen, SKN-1 inhibitor project, whole organism, uHTS, GFP/RFP fluorescence ratio, strain VP596; C. elegans VP596 Pgst-4::GFP/RFP ratio, 24 h; 0.49% of 360,000 active; inhibition, % at 21.8 µM;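 active = interference check ratio from 0.5 to 1.5 plus GFP to RFP signal ratio inhibition reaching or exceeding a fixed threshold, cut at about 30% in these data, passing the limit was not always enough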
DNMT1 inh – human DNMT1 methyltransferase inhibitors, primary screen, biochemical, molecular beacon, fluorescence, HinP1I cleavage, uHTS. DNA (cytosine-5)-methyltransferase 1 (Homo sapiens), P26358. inhibition (reported as % activation of signal), % at 10 µM. 0.83% of 360,000 active. AID 588458, 2011; in the data active = inhibition above about 50%
Target sequence (P26358 504-1616 limits assumed): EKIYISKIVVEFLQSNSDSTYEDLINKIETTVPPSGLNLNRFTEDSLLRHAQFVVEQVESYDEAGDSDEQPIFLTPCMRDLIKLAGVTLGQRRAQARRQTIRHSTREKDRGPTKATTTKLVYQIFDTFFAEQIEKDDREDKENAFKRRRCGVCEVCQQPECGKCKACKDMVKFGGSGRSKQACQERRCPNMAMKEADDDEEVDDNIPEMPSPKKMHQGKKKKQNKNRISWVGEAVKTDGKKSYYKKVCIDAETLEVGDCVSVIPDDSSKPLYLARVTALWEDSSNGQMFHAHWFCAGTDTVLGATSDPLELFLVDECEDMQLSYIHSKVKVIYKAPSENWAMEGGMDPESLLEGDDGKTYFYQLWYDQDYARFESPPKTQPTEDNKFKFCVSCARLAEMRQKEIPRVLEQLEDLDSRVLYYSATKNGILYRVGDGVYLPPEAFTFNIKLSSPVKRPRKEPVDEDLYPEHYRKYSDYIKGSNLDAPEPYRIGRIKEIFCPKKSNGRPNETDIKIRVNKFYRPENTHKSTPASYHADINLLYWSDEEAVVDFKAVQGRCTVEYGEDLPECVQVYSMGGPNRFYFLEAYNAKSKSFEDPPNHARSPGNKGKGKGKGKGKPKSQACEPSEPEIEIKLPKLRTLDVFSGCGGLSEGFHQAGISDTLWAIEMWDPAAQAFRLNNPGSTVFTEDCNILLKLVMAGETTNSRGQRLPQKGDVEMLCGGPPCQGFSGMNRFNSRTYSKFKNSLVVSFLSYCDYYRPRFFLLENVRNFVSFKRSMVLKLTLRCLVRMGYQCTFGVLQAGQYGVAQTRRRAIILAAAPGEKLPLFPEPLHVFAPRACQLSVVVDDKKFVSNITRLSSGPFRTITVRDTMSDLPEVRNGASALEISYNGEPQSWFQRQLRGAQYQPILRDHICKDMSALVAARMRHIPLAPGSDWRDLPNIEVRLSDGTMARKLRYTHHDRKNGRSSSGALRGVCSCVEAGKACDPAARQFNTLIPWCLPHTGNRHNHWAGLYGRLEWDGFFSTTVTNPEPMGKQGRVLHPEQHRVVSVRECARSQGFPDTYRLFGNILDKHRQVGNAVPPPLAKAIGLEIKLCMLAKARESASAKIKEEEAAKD
CSN deneddyl inh – inhibitors of CSN-mediated cullin deneddylation, primary screen, biochemical, fluorescence polarization, uHTS; COP9 signalosome complex subunit 5 (Homo sapiens), Q92905; Purified CSN, SCF-Nedd8-OG deneddylation; inhibition, % at 12.5 µM; 0.38% of 360,000 active; AID 651999, 2013;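 active = pattern-corrected inhibition above about 35%, with an unprinted fluorescence ratio check between 0.5 and 1.5, limit read from the data, passing the limit was not always enough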;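 also: 0% = enzyme with substrate and 100% = substrate without enzyme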
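test system = HEK293T-derived human Csn5 enzyme | amount = 0.24 nM Csn5 enzyme, final concentration | medium = Tris/NaCl/DTT buffer, pH 7.5 | schedule = 90 min reaction at room temperature | signal = FP | evaluation = inhibition of Csn5 cleavage, % | compound dosing = single dose of 12.5 µM compound with 0.25% DMSO | probe or stimulus = 10 nM SCFSkp2-Nedd8OG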
Rpn11 inh – Rpn11 (PSMD14) deubiquitinase inhibitors, primary screen, biochemical, fluorescence polarization, uHTS; 26S proteasome non-ATPase regulatory subunit 14 (Homo sapiens), O00487; human 26S proteasome, Ub4-pepOG fluorescence polarization; 20S core pre-blocked with epoxomicin; inhibition, % at 20 µM; 0.59% of 360,000 active; AID 588493, 2011;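 active = inhibition at 20 µM, scaled to each plate's controls, above about 33%, limit read from the data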
MT1-MMP act inh – blockers of MT1-MMP proenzyme processing, primary screen, HT1080 RFP-PRO-GFP cells, GFP/RFP fluorescence; Matrix metalloproteinase-14 (Homo sapiens), P50281; GFP/RFP ratio fluorescence, overnight; percent of plate control window, DMSO zero; GFP/RFP ratio change, % at 20 µM; 0.061% of 360,000 active; AID 651647, 2012;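 active = GFP/RFP ratio change of at least 30% with cell ATP level not reduced by more than half and red fluorescence within 50% of control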
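Test system: HT1080 cells expressing an RFP-PRO-GFP fluorescent reporter construct / Compound dosing: single-point 20 µM compound, 1% DMSO / Schedule: cells overnight before dosing, compound overnight, 37 °C, 5% CO2 / Evaluation: GFP/RFP fluorescence ratio / Control set: DMSO and RFP-L50D-GFP cell wells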
SUMO1 PPI mod – modulators of SUMO1 protein-protein interactions, primary screen, biochemical, uHTS; Small ubiquitin-related modifier 1 (Homo sapiens), P63165; SUMO1 binding to a labelled peptide, TR-FRET, 1 h; inhibition, % at 20 µM; 0.33% of 360,000 active; AID 602429, 2012; in the data active = inhibition above about 37%
DNMT1 inh conf – DNMT1 methyltransferase inhibitor retest, confirmation, biochemical, molecular beacon, fluorescence, single concentration | shares compounds with DNMT1 inh | DNMT1 molecular beacon HinP1I cleavage | inhibition, % at 10 µM | 8% of 2,300 active;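 active = average inhibition of at least 30% in the single-concentration confirmation test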
DNMT1 interf – shows spectral interference in the DNMT1 beacon assay. shares compounds with DNMT1 inh. DNMT1 molecular beacon spectral interference counterscreen, fluorescence 485/520. activation (fluorescence interference), % at 10 µM. 1% of 2,300 active. AID 602387;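 active = activation of at least 30% at 10 µM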;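 also: DNMT1 catalytic domain with a HinP1I cleavage step and a FAM/dabcyl DNA beacon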
An asterisk follows results filed as active; · = no result given; ! = a repeat was not active.

SMILES	SKN-1 inh	DNMT1 inh	CSN deneddyl inh	Rpn11 inh	MT1-MMP act inh	SUMO1 PPI mod	others
COCP(=O)(c1ccccc1)c1ccccc1	1	4	0	5	3	5
O=C(c1cc(=O)c2ccccc2o1)N1CCCc2ccccc21	3	84*	3	-6	-11	-3	DNMT1 inh conf=4;DNMT1 interf=5
CCS(=O)(=O)c1nc(S(=O)(=O)c2ccc(C)cc2)c(NCCCN2CCCC2=O)s1	-13	3	2	-3	0	1
COc1cccc(CC(NC(C)=O)C(=O)NC2CCN(c3nc(C)cc(C)c3C#N)CC2)c1OC (stereo unspecified)	14	-5	5	8	2	-1
c1ccc(-c2cncnc2)nc1	10	-1	-3	2	3	4
COc1ccccc1CNC(=O)C1(C)CCN1C(=O)C1(c2ccccc2)CC1 (stereo unspecified)	16	2	-3	7	1	-1
O=C(COC(=O)c1cc(-c2ccco2)nc2ccccc12)NCc1ccc2c(c1)OCO2	14	77*	14	-6	-9	0	DNMT1 inh conf=8;DNMT1 interf=8
O=C(CC1c2ccccc2C=C(c2ccsc2)N1c1ccc(-c2cccnc2)cc1)C1CC1 (stereo unspecified)	13	·	0	·	-8	-3
CCCNC(=O)C1(C)CCCN(Cc2cc(-c3ccccc3)nn2C)C1 (stereo unspecified)	-1	4	-3	-9	-4	-3
CC1(C)CC(NC(=O)c2ccccc2)CC(C)(C)N1	-4	101*	0	4	-3	3	DNMT1 inh conf=-1;DNMT1 interf=1
Cc1ccc(C(=O)CSc2nc(-c3ccccc3)ccc2C#N)cc1	14	-2	5	·	-119	2
Cc1ccc(C(CCN(Cc2ccccc2)C(=O)c2ccco2)c2ccco2)cc1 (stereo unspecified)	3	56*	22	24	-3	3	DNMT1 inh conf=17;DNMT1 interf=-1
COc1ccc(-c2ccc3[nH]c4c(c3c2)CCN2C(=O)[C@@H]([C@H](C)O)[C@@H](N(C)C(=O)Nc3ccc(F)cc3)C[C@@H]42)cc1	-23	-27	2	8	-8	6
CSc1cccc(NC(=O)c2cccc3cccnc23)c1	65*	-7	1	7	-3	-5
CCCCC(=O)Nc1ccc(C(=O)NNC(=O)c2ccc(C)c(Br)c2)cc1	8	81*	13	15	2	26	DNMT1 inh conf=4;DNMT1 interf=0
NC(=O)c1nsc(C(=O)N(c2ccccc2)C(C(=O)NCc2ccc(F)cc2)c2ccco2)c1N (stereo unspecified)	16	0	0	-2	-1	-4
O=C(O)CCCCC1SCC2NC(=O)NC21 (stereo unspecified)	7	82*	3	1	-2	-1	DNMT1 inh conf=2;DNMT1 interf=3
CCN(CC)CCN(C)C(c1cc2ccccc2o1)c1nnnn1C(C)(C)C (stereo unspecified)	-3	·	-1	·	5	-2
ClC(Cl)(Cl)c1nc(N/N=C/c2ccncc2)c2ccccc2n1	9	55*	1	3	-1	-2	DNMT1 inh conf=6;DNMT1 interf=7
Cc1ccc(-c2nc3cc(Cl)ccc3o2)cc1	8	-1	2	2	-8	5
Cc1ccc(/C=N/Nc2ccnc3cc(Cl)ccc23)c(C)c1	25	62*	4	16	-10	4	DNMT1 inh conf=6;DNMT1 interf=-1
COc1ccc(OC)c(N2C(=O)c3ccccc3C2c2nnnn2-c2ccc3c(c2)OCCO3)c1 (stereo unspecified)	-4	·	-3	·	1	-5
CCOc1ccc(/C=c2\sc3nc(-c4ccco4)nn3c2=O)cc1OCC	-10	65*	24	-25	1	12	DNMT1 inh conf=4;DNMT1 interf=-1
O=C(COC(=O)c1cc(=O)c2ccccc2o1)NCc1ccc(Cl)cc1	26	57*	2	1	6	3	DNMT1 inh conf=1;DNMT1 interf=1
Cc1ccc2nc(/C(C#N)=C\c3ccc(Oc4ccc(C(F)(F)F)cc4[N+](=O)[O-])cc3)[nH]c2c1	8	81*	9	8	-9	-5	DNMT1 inh conf=1;DNMT1 interf=-2
SMILES	SKN-1 inh	DNMT1 inh	CSN deneddyl inh	Rpn11 inh	MT1-MMP act inh	SUMO1 PPI mod	others
Cc1ccc(C(=O)Oc2ccc(C(=O)COC(=O)C3CC(=O)N(Cc4ccco4)C3)cc2)cc1 (stereo unspecified)	8	66*	32	-5	-4	6	DNMT1 inh conf=12;DNMT1 interf=2
Cc1ccc(C(=O)Nc2cccc(C(F)(F)F)c2)cc1NC(=O)c1nccn1C	19	56*!	8	8	7	5	DNMT1 inh conf=0;DNMT1 interf=5
Nc1[nH]c(C(=O)c2ccccc2)c(-c2ccc(Cl)c(F)c2)c1C(=O)NCCc1c[nH]c2ccccc12	17	·	-2	·	5	0
NC(=O)Cn1c(=O)n(Cc2ccco2)c(=O)c2c3c(sc21)CCCCC3	6	83*	29	-17	-1	12	DNMT1 inh conf=3;DNMT1 interf=0
Cc1ccc(S(=O)(=O)N(CC(=O)O)Cc2ccco2)cc1	-4	76*	24	-14	-3	6	DNMT1 inh conf=7;DNMT1 interf=-1
Cn1c(N)c(C(=O)COC(=O)/C=C/c2cccc(Cl)c2)c(=O)n(C)c1=O	-7	66*	-4	14	11	-10	DNMT1 inh conf=3;DNMT1 interf=4
Cc1cccc(C)c1NC(=O)C1C(c2ccccc2)=Nc2ccccc2N1C(=O)c1cnccn1 (stereo unspecified)	14	·	-1	·	-6	-11
COc1cc(CN2C[C@@H](CO)O[C@@H](n3cnc4c(N5CCCC5)ncnc43)C2)cc(OC)c1OC	8	2	0	0	1	-3
Cc1cccc(C)c1NC(=O)C1(C)CSCC(=O)N1CCCn1ccnc1 (stereo unspecified)	-9	·	3	·	-2	0
O=c1[nH]c(=O)c2nc3c4ccccc4c4ccccc4c3nc2[nH]1	-3	79*	112	·	-7	84*	DNMT1 inh conf=4;DNMT1 interf=-1
